biological target: T1, recombinant human TDP2 (Homo sapiens, UniProt O95551); assay: Recombinant TDP2 assay; format: biochemical; details: not given
T1 sequence (O95551 1-362): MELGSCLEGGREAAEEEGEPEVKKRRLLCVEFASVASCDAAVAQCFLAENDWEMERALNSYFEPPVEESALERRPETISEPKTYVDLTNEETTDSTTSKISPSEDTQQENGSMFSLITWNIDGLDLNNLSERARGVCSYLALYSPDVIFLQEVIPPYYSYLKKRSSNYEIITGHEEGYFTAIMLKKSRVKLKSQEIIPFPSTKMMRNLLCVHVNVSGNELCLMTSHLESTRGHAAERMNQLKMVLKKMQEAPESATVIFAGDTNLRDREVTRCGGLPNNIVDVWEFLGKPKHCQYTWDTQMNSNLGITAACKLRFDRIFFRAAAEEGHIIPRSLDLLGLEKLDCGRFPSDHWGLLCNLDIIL
Method in brief: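 Human recombinant TDP2 (25 pM) with 1 nM 18-mer 5'-phosphotyrosyl ssDNA, 3'-α32P-cordycepin-labelled. Reaction ran 15 min at room temperature in Tris-HCl pH 7.5, KCl, MgCl2, EDTA, DTT, BSA and Tween 20. Stopped with formamide loading buffer, then 16% denaturing PAGE and phosphorimaging densitometry of product. […] IC50 is 50% enzyme inhibition.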

IC50 [µM]	Compound
0.82 ± 0.28	O=C1c2ncccc2C(=O)c2c(COc3ccccc3)noc21 [Compound 65, 3-(Phenoxymethyl) isoxazolo[4,5-g]quinoline-4,9-dione]
28 ± 6.4	CCOC(=O)c1c(-c2ccccc2)oc2c1C(=O)c1ncccc1C2=O [Compound 41, Ethyl 4,9-dioxo-2-phenyl-4,9-dihydrofuro[2,3-g]quinoline-3-carboxylate]
> 111	CCOC(=O)c1c(C)oc2c1C(=O)c1ccc(C)nc1C2=O [Compound 22, Ethyl-2,7-dimethyl-4,9-dioxo-4,9-dihydrofuro[3,2-g]quinoline-3-Carboxylate]
> 111	CCOC(=O)c1c(C)oc2c1C(=O)c1nccc(-c3ccccc3[N+](=O)[O-])c1C2=O [Compound 34, Ethyl-2-methyl-8-(2-nitrophenyl)-4,9-dioxo-4,9-dihydrofuro[2,3-g]quinoline-3-carboxylate]
15 ± 1.3	O=C(OCCc1ccc(Cl)cc1)c1noc2c1C(=O)c1ncccc1C2=O [Compound 56, 4-chlorophenethyl 4,9-dioxo-4,9-dihydroisoxazolo[5,4-g]quinoline-3-carboxylate]
> 111	CCOC(=O)c1c(C)oc2c1C(=O)c1ccccc1C2=O [Compound 11, Ethyl 2-methyl-4,9-dioxo-4,9-dihydronaphtho[2,3-b]furan-3-carboxylate]
21 ± 5.5	CCOC(=O)c1c(CBr)oc2c1C(=O)c1ncccc1C2=O [Compound 43, Ethyl 2-(bromomethyl)-4,9-dioxo-4,9-dihydrofuro[2,3-g]quinoline-3-carboxylate]
0.74 ± 0.25	N#Cc1ccc(-c2noc3c2C(=O)c2cccnc2C3=O)c(F)c1 [Compound 71, 4-(4,9-Dioxo-4,9-dihydroisoxazolo[4,5-g]quinolin-3-yl)-3-fluorobenzonitrile]
5.2 ± 4.1	CCOC(=O)c1c(C=O)oc2c1C(=O)c1ncccc1C2=O [Compound 49, Ethyl-2-formyl-4,9-dioxo-4,9-dihydrofuro[2,3-g]quinoline-3-carboxylate]
10 ± 1.48	N#CCCOC(=O)c1noc2c1C(=O)c1cccnc1C2=O [Compound 60, 2-Cyanoethyl 4,9-dioxo-4,9-dihydroisoxazolo[4,5-g]quinoline-3-carboxylate]
0.96 ± 0.2	N#Cc1ccc(OCc2noc3c2C(=O)c2cccnc2C3=O)cc1F [Compound 69, 4-((4,9-Dioxo-4,9-dihydroisoxazolo[4,5-g]quinolin-3-yl)methoxy)-2-fluorobenzonitrile]
> 111	CCOC(=O)c1c(C)oc2c1C(=O)c1nc(-c3ccco3)ccc1C2=O [Compound 28, Ethyl-6-(furan-2-yl)-2-methyl-4,9-dioxo-4,9-dihydrofuro[2,3-g]quinoline-3-carboxylate]
12 ± 2.4	CCOC(=O)c1noc2c1C(=O)c1ccncc1C2=O [Compound 51, Ethyl 4,9-dioxo-4,9-dihydroisoxazolo[4,5-g]isoquinoline-3-carboxylate]
> 111	C#CCN(C)c1ccc2c(n1)C(=O)c1c(oc(C)c1C(=O)OCC)C2=O [Compound 26, Ethyl-2-methyl-6-(methyl(prop-2-yn-1-yl)amino)-4,9-dioxo-4,9-dihydrofuro[2,3-g]quinoline-3-carboxylate]
47 ± 24	CCOC(=O)c1c(-c2ccccc2)oc2c1C(=O)c1cccnc1C2=O [Compound 42, Ethyl 4,9-dioxo-2-phenyl-4,9-dihydrofuro[3,2-g]quinoline-3-carboxylate]
> 111	CCOC(=O)c1c(C)oc2c1C(=O)c1ccncc1C2=O [Compound 13, Ethyl 2-methyl-4,9-dioxo-4,9-dihydrofuro[3,2-g]isoquinoline-3-carboxylate]
> 111	CCOC(=O)c1c(C)oc2c1C(=O)c1nc3ccccc3cc1C2=O [Compound 16, Ethyl 2-methyl-4,11-dioxo-4,11-dihydrofuro[2,3-b]acridine-3-carboxylate]
0.46 ± 0.15	COc1ccc(-c2noc3c2C(=O)c2cccnc2C3=O)cc1OC [Compound 70, 3-(3,4-Dimethoxyphenyl)isoxazolo[4,5-g]quinoline-4,9-dione]
> 111	CCOC(=O)c1c(C(C)C)oc2c1C(=O)c1cccnc1C2=O [Compound 40, Ethyl 2-isopropyl-4,9-dioxo-4,9-dihydrofuro[3,2-g]quinoline-3-carboxylate]

IC50 [µM]	Compound
32 ± 3.2	CCOC(=O)c1c(C)oc2c1C(=O)c1cnccc1C2=O [Compound 12, Ethyl 2-methyl-4,9-dioxo-4,9-dihydrofuro[2,3-g]isoquinoline-3-carboxylate]
61 ± 43	CCOC(=O)c1c(C)oc2c1C(=O)c1nccnc1C2=O [Compound 14, Ethyl 7-methyl-5,9-dioxo-5,9-dihydrofuro[2,3-g]quinoxaline-8-carboxylate]
> 111	CCOC(=O)c1c(C)oc2c1C(=O)c1ccc(N(C)C)nc1C2=O [Compound 30, Ethyl-7-(dimethylamino)-2-methyl-4,9-dioxo-4,9-dihydrofuro[3,2-g]quinoline-3-carboxylate]
44 ± 2	CCOC(=O)c1c(C)oc2c1C(=O)c1nc(N3CCCCC3)ccc1C2=O [Compound 24, Ethyl-2-methyl-4,9-dioxo-6-(piperidin-1-yl)-4,9-dihydrofuro[2,3-g]quinoline-3-carboxylate]
> 111	CCOC(=O)c1c(C)oc2c1C(=O)c1nc(N3CCN(C)CC3)ccc1C2=O [Compound 25, Ethyl-2-methyl-6-(4-methylpiperazin-1-yl)-4,9-dioxo-4,9-dihydrofuro[2,3-g]quinoline-3-carboxylate]
69 ± 3.1	CCOC(=O)c1ccnc2c1C(=O)c1oc(C)c(C(=O)OCC)c1C2=O [Compound 35, Diethyl-2-methyl-4,9-dioxo-4,9-dihydrofuro[2,3-g]quinoline-3,8-dicarboxylate]
> 111	CCOC(=O)c1c(C)oc2c1C(=O)c1ccc(Cl)nc1C2=O [Compound 20, Ethyl-7-chloro-2-methyl-4,9-dioxo-4,9-dihydrofuro[3,2-g]quinoline-3-carboxylate]
> 111	CCOC(=O)c1c(C)oc2c1C(=O)c1ccc(N3CCCCC3)nc1C2=O [Compound 31, Ethyl-2-methyl-4,9-dioxo-7-(piperidin-1-yl)-4,9-dihydrofuro[3,2-g]quinoline-3-carboxylate]
22 ± 6.4	CCOC(=O)c1c(CN2CCOCC2)oc2c1C(=O)c1ncccc1C2=O [Compound 46, Ethyl 2-(morpholinomethyl)-4,9-dioxo-4,9-dihydrofuro[2,3-g]quinoline-3-ca rboxylate]
31 ± 6.4	CCOC(=O)c1c(CN2CCSCC2)oc2c1C(=O)c1ncccc1C2=O [Compound 47, Ethyl 4,9-dioxo-2-(thiomorpholinomethyl)-4,9-dihydrofuro[2,3-g]quinoline3-carboxylate]
> 111	CCOC(=O)c1c(C)oc2c1C(=O)c1ncc(C)cc1C2=O [Compound 33, Ethyl-2,7-dimethyl-4,9-dioxo-4,9-dihydrofuro[2,3-g]quinoline-3-carboxylate]
94 ± 29	CCOC(=O)c1c(C)oc2c1C(=O)c1nc(Cl)ccc1C2=O [Compound 19, Ethyl-6-chloro-2-methyl-4,9-dioxo-4,9-dihydrofuro[2,3-g]quinoline-3-carboxylate]
5.4 ± 0.8	CCOC(=O)c1noc2c1C(=O)c1cnccc1C2=O [Compound 50, Ethyl-4,9-dioxo-4,9-dihydroisoxazolo[5,4-g]isoquinoline-3-carboxylate]
21 ± 5.5	CCOC(=O)c1c(C)oc2c1C(=O)c1nc(C)ccc1C2=O [Compound 21, Ethyl-2,6-dimethyl-4,9-dioxo-4,9-dihydrofuro[2,3-g]quinoline-3-carboxylate]
37 ± 7	CCOC(=O)c1c(C)oc2c1C(=O)c1nc(N(C)C)ccc1C2=O [Compound 23, Ethyl-6-(dimethylamino)-2-methyl-4,9-dioxo-4,9-dihydrofuro[2,3-g]quinoline-3-carboxylate]
27 ± 2.5	CCOC(=O)c1c(C(Br)Br)oc2c1C(=O)c1ncccc1C2=O [Compound 44, Ethyl 2-(dibromomethyl)-4,9-dioxo-4,9-dihydrofuro[2,3-g]quinoline-3-carboxylate]
14 ± 2.9	O=C(OCC(F)(F)F)c1noc2c1C(=O)c1cccnc1C2=O [Compound 59, 2,2,2-Trifluoroethyl 4,9-dioxo-4,9-dihydroisoxazolo[4,5-g]quinoline-3-carboxylate]
8.7 ± 0.54	O=C(OCCc1cccc(F)c1)c1noc2c1C(=O)c1cccnc1C2=O [Compound 61, 3-Fluorophenethyl 4,9-dioxo-4,9-dihydroisoxazolo[4,5-g]quinoline-3-carboxylate]

same assay, conditions: read-out: TDP2 inhibitory activity IC50; mean ± SD from at least three independent experiments; recombinant TDP2

IC50 [µM]	Compound
> 111	Ethyl 2-isopropyl-4,9-dioxo-4,9-dihydrofuro[3,2-g]quinoline-3-carboxylate [Compound 38]
9.3 ± 2.7	CCOC(=O)c1noc2c1C(=O)c1nccnc1C2=O [Compound 52, Ethyl-4,9-dioxo-4,9-dihydroisoxazolo[4,5-g]quinoxaline-3-carboxylate]
20 ± 0.18	O=C(OCCOC12CC3CC(CC(C3)C1)C2)c1noc2c1C(=O)c1cccnc1C2=O [Compound 63, 2-(((3 s,5s,7s)-Adamantan-1-yl)oxy)ethyl 4,9-dioxo-4,9-dihydroisoxazolo[4,5-g]quinoline-3-carboxylate]
0.94 ± 0.24	O=C1c2ncccc2C(=O)c2c(COc3ccccc3Cl)noc21 [Compound 66, 3-((2-Chlorophenoxy)methyl)isoxazolo[4,5-g]quinoline-4,9-dione]
37 ± 2	Ethyl 2-isopropyl-4,9-dioxo-4,9-dihydrofuro[2,3-g]quinoline-3-carboxylate [Compound 37]
